We go through 17 molecules from ChEMBL document CHEMBL3352045, “Ionic liquid catalyzed synthesis of 2-(indole-3-yl)-thiochroman-4-ones and their novel antifungal activities” (2015).

Values after ≈ are worked out from the molar mass of the structure shown. Bounds are passed on as bounds.

Common to all, as to type: functional
The subject of assay [1] is Mucor racemosus. Kind of assay: Antifungal activity against Mucor racemosus after 2 to 7 days by serial plate dilution method.
Assay [2] concerns Cryptococcus neoformans. Nature of the assay: Antifungal activity against Cryptococcus neoformans after 2 to 7 days by serial plate dilution method. A digest of the protocol:
(§1)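 Compounds dissolved as DMSO stocks and serially diluted in RPMI 1640 buffered with MOPS, giving final concentrations of 128–0.25. Individual fungal inoculum added to each well. Incubated in triplicate at 37 °C for 2–7 days. MIC read as the lowest concentration with no visible growth. Amphotericin B and fluconazole served as positive controls.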

Assay [3] deals with Epidermophyton floccosum. Nature of the assay: Antifungal activity against Epidermophyton floccosum after 2 to 7 days by serial plate dilution method. A digest of the protocol: as §1
Assay [4] deals with Candida albicans. Nature of the assay: Antifungal activity against Candida albicans after 2 to 7 days by serial plate dilution method. A digest of the protocol:
as §1

Assay [5] deals with Nannizzia gypsea. Nature of the assay: Antifungal activity against Microsporum gypseum after 2 to 7 days by serial plate dilution method. A digest of the protocol: as §1

`Cc1cccc2c1SC(c1c[nH]c3ccccc13)CC2=O` (stereo not given): the MIC in assay [1] stood at 64 µg/mL (≈ 218 µM); in assay [2], 64 µg/mL (≈ 218 µM); in assay [3], 128 µg/mL (≈ 436 µM); in assay [4] it was 64 µg/mL (≈ 218 µM); in assay [5] it was 64 µg/mL (≈ 218 µM).

On to `O=C1CC(c2c[nH]c3ccccc23)Sc2ccc(F)cc21` (stereo not given), for which the MIC in assay [1] was 32 µg/mL (≈ 108 µM); in assay [2], 64 µg/mL (≈ 215 µM); in assay [3] it was 32 µg/mL (≈ 108 µM); in assay [4], 128 µg/mL (≈ 430 µM); in assay [5] it was 32 µg/mL (≈ 108 µM).

Turning to `Cc1cccc2c1SC(c1cn(C)c3ccccc13)CC2=O` (stereo not given), the MIC worked out at 64 µg/mL (≈ 208 µM) in assay [1]; 32 µg/mL (≈ 104 µM) in assay [2]; 64 µg/mL (≈ 208 µM) in assay [3]; 128 µg/mL (≈ 416 µM) in assay [4]; 32 µg/mL (≈ 104 µM) in assay [5].

`Cn1cc(C2CC(=O)c3cc(Cl)ccc3S2)c2ccccc21` (stereo not given): the MIC in assay [1] was determined as 32 µg/mL (≈ 97.6 µM); in assay [2], 128 µg/mL (≈ 390 µM); in assay [3], 128 µg/mL (≈ 390 µM); in assay [4], 64 µg/mL (≈ 195 µM); in assay [5], 128 µg/mL (≈ 390 µM).

Turning to `Cc1cc(C)c2c(c1)C(=O)CC(c1c[nH]c3ccc(O)cc13)S2` (stereo not given), the MIC was 32 µg/mL (≈ 98.9 µM) in assay [1]; 16 µg/mL (≈ 49.5 µM) in assay [2]; 16 µg/mL (≈ 49.5 µM) in assay [3]; 64 µg/mL (≈ 198 µM) in assay [4]; 16 µg/mL (≈ 49.5 µM) in assay [5].

As to `Cn1cc(C2CC(=O)c3cccc(Cl)c3S2)c2ccccc21` (stereo not given), the MIC was found to be 32 µg/mL (≈ 97.6 µM) in assay [1]; 64 µg/mL (≈ 195 µM) in assay [2]; 32 µg/mL (≈ 97.6 µM) in assay [3]; 32 µg/mL (≈ 97.6 µM) in assay [4]; 32 µg/mL (≈ 97.6 µM) in assay [5].

As for `Cc1cc2c(cc1F)SC(c1c[nH]c3ccccc13)CC2=O` (stereo not given), the MIC in assay [1] was 128 µg/mL (≈ 411 µM); in assay [2] it was 64 µg/mL (≈ 206 µM); in assay [3], 64 µg/mL (≈ 206 µM); in assay [4], above 128 µg/mL; in assay [5], 64 µg/mL (≈ 206 µM).

In the case of `O=C1CC(c2c[nH]c3ccccc23)Sc2c(F)cccc21` (stereo not given), the MIC is 32 µg/mL (≈ 108 µM) in assay [1]; 16 µg/mL (≈ 53.8 µM) in assay [2]; 8 µg/mL (≈ 26.9 µM) in assay [3]; 32 µg/mL (≈ 108 µM) in assay [4]; 8 µg/mL (≈ 26.9 µM) in assay [5].

Regarding `Cc1cc(C)c2c(c1)C(=O)CC(c1c[nH]c3ccccc13)S2` (stereo not given), the MIC in assay [1] was found to be 128 µg/mL (≈ 416 µM); in assay [2] it was 32 µg/mL (≈ 104 µM); in assay [3], 128 µg/mL (≈ 416 µM); in assay [4] it was 64 µg/mL (≈ 208 µM); in assay [5], 64 µg/mL (≈ 208 µM).

On to `OC(Cn1cncn1)(Cn1cncn1)c1ccc(F)cc1F` [FLUCONAZOLE], for which the minimal inhibitory concentration (MIC) in assay [1] stood at 32 µg/mL (≈ 104 µM); in assay [2] it was 8 µg/mL (≈ 26.1 µM); in assay [3], 32 µg/mL (≈ 104 µM); in assay [4] it was 32 µg/mL (≈ 104 µM); in assay [5], 64 µg/mL (≈ 209 µM).

On to `O=C1CC(c2c[nH]c3ccc(Cl)cc23)Sc2c(F)cccc21` (stereo not given), for which the MIC in assay [1] was found to be 8 µg/mL (≈ 24.1 µM); in assay [2], 4 µg/mL (≈ 12.1 µM); in assay [3], 4 µg/mL (≈ 12.1 µM); in assay [4], 32 µg/mL (≈ 96.4 µM); in assay [5] it was 8 µg/mL (≈ 24.1 µM).

For `O=C1CC(c2c[nH]c3ccc(O)cc23)Sc2c(F)cccc21` (stereo not given), the minimal inhibitory concentration (MIC) in assay [1] is 16 µg/mL (≈ 51.1 µM); in assay [2], 8 µg/mL (≈ 25.5 µM); in assay [3], 4 µg/mL (≈ 12.8 µM); in assay [4], 16 µg/mL (≈ 51.1 µM); in assay [5], 16 µg/mL (≈ 51.1 µM).

Consider `O=C1CC(c2c[nH]c3ccccc23)Sc2ccc(Cl)cc21` (stereo not given), for which the minimum inhibitory concentration (MIC) in assay [1] came to 64 µg/mL (≈ 204 µM); in assay [2] it was 32 µg/mL (≈ 102 µM); in assay [3] it was 32 µg/mL (≈ 102 µM); in assay [4], 64 µg/mL (≈ 204 µM); in assay [5], 64 µg/mL (≈ 204 µM).

Turning to `Cc1ccc2c(c1)C(=O)CC(c1c[nH]c3ccccc13)S2` (stereo not given), the MIC in assay [1] is 128 µg/mL (≈ 436 µM); in assay [2] it was 32 µg/mL (≈ 109 µM); in assay [3], above 128 µg/mL; in assay [4], 128 µg/mL (≈ 436 µM); in assay [5] it was above 128 µg/mL.

As to `Cc1cc(C)c2c(c1)C(=O)CC(c1c[nH]c3ccc(Cl)cc13)S2` (stereo not given), the MIC amounted to 32 µg/mL (≈ 93.6 µM) in assay [1]; 16 µg/mL (≈ 46.8 µM) in assay [2]; 16 µg/mL (≈ 46.8 µM) in assay [3]; 32 µg/mL (≈ 93.6 µM) in assay [4]; 16 µg/mL (≈ 46.8 µM) in assay [5].

`O=C1CC(c2c[nH]c3ccc(Cl)cc23)Sc2ccc(Cl)cc21` (stereo not given): the MIC worked out at 8 µg/mL (≈ 23 µM) in assay [1]; 4 µg/mL (≈ 11.5 µM) in assay [2]; 8 µg/mL (≈ 23 µM) in assay [3]; 64 µg/mL (≈ 184 µM) in assay [4]; 16 µg/mL (≈ 45.9 µM) in assay [5].

`C[C@@H]1[C@H](O)[C@@H](C)/C=C/C=C/C=C/C=C/C=C/C=C/C=C/[C@H](O[C@@H]2O[C@H](C)[C@@H](O)[C@H](N)[C@@H]2O)C[C@@H]2O[C@](O)(C[C@@H](O)C[C@@H](O)[C@H](O)CC[C@@H](O)C[C@@H](O)CC(=O)O[C@H]1C)C[C@H](O)[C@H]2C(=O)O` [AMPHOTERICIN B]: the MIC was 4 µg/mL (≈ 4.33 µM) in assay [1]; 4 µg/mL (≈ 4.33 µM) in assay [2]; 2 µg/mL (≈ 2.16 µM) in assay [3]; 2 µg/mL (≈ 2.16 µM) in assay [4]; 2 µg/mL (≈ 2.16 µM) in assay [5].

Broadly, the MIC is the smallest concentration in the dilution series that meets the test's criterion for growth inhibition. The low end stands for inhibition by little substance, the high end for a need for much substance.
